Assay results taken from ChEMBL document CHEMBL5247578, “Effective synthesis of benzimidazoles-imidazo[1,2-a]pyrazine conjugates: A comparative study of mono-and bis-benzimidazoles for antitumor activity” (Eur J Med Chem, 2019).

How the values were obtained:
BT-549 [1] = test: Antiproliferative activity against human BT-549 cells assessed as cell growth at 0.0000001 M incubated for 48 hrs by SRB assay relative to control; assay type: functional; details: dose 100 nM, read-out: Activity
In short: (§1)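 NCI-60 five-dose screen over 10^-4–10^-8 M (10-fold dilutions). Cells grown in RPMI 1640 with 5% FBS and 2 mM L-glutamine, seeded at 5,000–40,000 cells/well and preincubated 24 h. Drug from DMSO stock, 48 h at 37 °C, 5% CO2. Adherent cells TCA-fixed and stained with 0.4% SRB; A515 read. Percent growth = (Ti−Tz)/(C−Tz)×100, or (Ti−Tz)/Tz×100 when Ti<Tz.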

786-0 [2] = test: Antiproliferative activity against human 786-0 cells assessed as cell growth at 0.0000001 M incubated for 48 hrs by SRB assay relative to control; assay type: functional; details: dose 100 nM, read-out: Activity; in short: as §1
CCRF-CEM [3] = test: Antiproliferative activity against human CCRF-CEM cells assessed as cell growth at 0.000001 M incubated for 48 hrs by SRB assay relative to control; assay type: functional; details: read-out: Activity; in short: as §1
CCRF-CEM [4] = test: Growth inhibition against human CCRF-CEM cells assessed as total growth inhibitory concentration incubated for 48 hrs by sulforhodamine B assay; assay type: functional
SR [5] = test: Antiproliferative activity against human SR cells assessed as cell growth at 0.00000001 M incubated for 48 hrs by SRB assay relative to control; assay type: functional; details: dose 10 nM, read-out: Activity
OVCAR-3 = test: Antiproliferative activity against human OVCAR-3 cells assessed as cell growth at 0.00001 M incubated for 48 hrs by SRB assay relative to control; assay type: functional; details: read-out: Activity
KM12 = test: Antiproliferative activity against human KM12 cells assessed as cell growth at 0.00000001 M incubated for 48 hrs by SRB assay relative to control; assay type: functional; details: dose 10 nM, read-out: Activity
SF-539 [6] = test: Antiproliferative activity against human SF-539 cells assessed as cell growth at 0.00001 M incubated for 48 hrs by SRB assay relative to control; assay type: functional; details: read-out: Activity
HCT-116 = test: Antiproliferative activity against human HCT-116 cells assessed as cell growth at 0.000001 M incubated for 48 hrs by SRB assay relative to control; assay type: functional; details: read-out: Activity
In short: (§2)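 NCI-60 five-dose screen (10^-4 to 10^-8 M). Cells grown in RPMI 1640 with 5% FBS and 2 mM L-glutamine, plated at 5,000-40,000 cells/well and preincubated 24 h. Drug given from DMSO stock, then 48 h at 37 °C, 5% CO2. For adherent lines, cells fixed with cold TCA, SRB-stained and read at 515 nm. Percent growth taken against time-zero and untreated control.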

EKVX = test: Antiproliferative activity against human EKVX cells assessed as cell growth at 0.00000001 M incubated for 48 hrs by SRB assay relative to control; assay type: functional; details: dose 10 nM, read-out: Activity; in short: as §2
HOP-62 [7] = test: Antiproliferative activity against human HOP-62 cells assessed as cell growth at 0.0001 M incubated for 48 hrs by SRB assay relative to control; assay type: functional; details: read-out: Activity; in short: as §2
SK-OV-3 = test: Antiproliferative activity against human SK-OV-3 cells assessed as cell growth at 0.00001 M incubated for 48 hrs by SRB assay relative to control; assay type: functional; details: read-out: Activity
BT-549 [8] = test: Antiproliferative activity against human BT-549 cells assessed as cell growth inhibition by measuring lethal concentration incubated for 48 hrs by sulforhodamine B assay; assay type: functional; details: read-out: LC50 (the source's name)
HT-29 = test: Growth inhibition against human HT-29 cells incubated for 48 hrs by sulforhodamine B assay; assay type: functional
OVCAR-5 = test: Antiproliferative activity against human OVCAR-5 cells assessed as cell growth at 0.0000001 M incubated for 48 hrs by SRB assay relative to control; assay type: functional; details: dose 100 nM, read-out: Activity
COLO 205 = test: Antiproliferative activity against human COLO 205 cells assessed as cell growth at 0.0001 M incubated for 48 hrs by SRB assay relative to control; assay type: functional; details: read-out: Activity; in short: as §1
UACC-257 = test: Antiproliferative activity against human UACC-257 cells assessed as cell growth at 0.00001 M incubated for 48 hrs by SRB assay relative to control; assay type: functional; details: read-out: Activity
SNB-19 [9] = test: Growth inhibition against human SNB-19 cells assessed as total growth inhibitory concentration incubated for 48 hrs by sulforhodamine B assay; assay type: functional
CCRF-CEM [10] = test: Antiproliferative activity against human CCRF-CEM cells assessed as cell growth at 0.0001 M incubated for 48 hrs by SRB assay relative to control; assay type: functional; details: read-out: Activity; in short: as §1
NCI-H322M = test: Antiproliferative activity against human NCI-H322M cells assessed as cell growth at 0.00000001 M incubated for 48 hrs by SRB assay relative to control; assay type: functional; details: dose 10 nM, read-out: Activity
SNB-19 [11] = test: Antiproliferative activity against human SNB-19 cells assessed as cell growth inhibition by measuring lethal concentration incubated for 48 hrs by sulforhodamine B assay; assay type: functional; details: read-out: LC50 (the source's name)
In short: (§3)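 NCI-60 five-dose screen (10^-4 to 10^-8 M, 10-fold dilutions; DMSO stocks). Cells in RPMI 1640 with 5% FBS and 2 mM L-glutamine, preincubated 24 h, then exposed 48 h at 37 °C, 5% CO2. Fixed with cold TCA, stained with 0.4% SRB, absorbance read at 515 nm. Time-zero plates used as reference. LC50 taken from [(Ti-Tz)/Tz]×100 […].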

Calf thymus DNA = test: Binding affinity to calf thymus DNA assessed as intercalation by measuring hypochromic shift at 20 uM by UV-vis spectrophotometric method relative to control; assay type: nucleic-acid assay; details: Bos taurus
U-251 = test: Antiproliferative activity against human U-251 cells assessed as cell growth at 0.0000001 M incubated for 48 hrs by SRB assay relative to control; assay type: functional; details: dose 100 nM, read-out: Activity
SF-539 [12] = test: Antiproliferative activity against human SF-539 cells assessed as cell growth at 0.0001 M incubated for 48 hrs by SRB assay relative to control; assay type: functional; details: read-out: Activity
M14 = test: Antiproliferative activity against human M14 cells assessed as cell growth at 0.0000001 M incubated for 48 hrs by SRB assay relative to control; assay type: functional; details: dose 100 nM, read-out: Activity
HOP-62 [13] = test: Antiproliferative activity against human HOP-62 cells assessed as cell growth inhibition by measuring lethal concentration incubated for 48 hrs by sulforhodamine B assay; assay type: functional; details: read-out: LC50 (the source's name)
SK-MEL-5 [14] = test: Antiproliferative activity against human SK-MEL-5 cells assessed as cell growth at 0.00000001 M incubated for 48 hrs by SRB assay relative to control; assay type: functional; details: dose 10 nM, read-out: Activity
SR [15] = test: Antiproliferative activity against human SR cells assessed as cell growth inhibition by measuring lethal concentration incubated for 48 hrs by sulforhodamine B assay; assay type: functional; details: read-out: LC50 (the source's name); in short: as §3
786-0 [16] = test: Antiproliferative activity against human 786-0 cells assessed as cell growth at 0.000001 M incubated for 48 hrs by SRB assay relative to control; assay type: functional; details: read-out: Activity; in short: as §1
SK-MEL-5 [17] = test: Growth inhibition against human SK-MEL-5 cells incubated for 48 hrs by sulforhodamine B assay; assay type: functional
A498 = test: Antiproliferative activity against human A498 cells assessed as cell growth at 0.00000001 M incubated for 48 hrs by SRB assay relative to control; assay type: functional; details: dose 10 nM, read-out: Activity; in short: as §1
HCT-15 = test: Antiproliferative activity against human HCT-15 cells assessed as cell growth at 0.00000001 M incubated for 48 hrs by SRB assay relative to control; assay type: functional; details: dose 10 nM, read-out: Activity; in short: as §2
CCRF-CEM [18] = test: Growth inhibition against human CCRF-CEM cells incubated for 48 hrs by sulforhodamine B assay; assay type: functional

Structure (SMILES)	growth at 0.1 µM (BT-549 [1])	growth at 0.1 µM (786-0 [2])	growth at 1 µM (CCRF-CEM [3])	TGI (CCRF-CEM [4])	growth at 0.01 µM (SR [5])	growth at 10 µM (OVCAR-3)	growth at 0.01 µM (KM12)	growth at 10 µM (SF-539 [6])	growth at 1 µM (HCT-116)	growth at 0.01 µM (EKVX)	growth at 100 µM (HOP-62 [7])	growth at 10 µM (SK-OV-3)	CC50 (BT-549 [8])	GI50 (HT-29)	growth at 0.1 µM (OVCAR-5)	growth at 100 µM (COLO 205)	growth at 10 µM (UACC-257)	TGI (SNB-19 [9])	growth at 100 µM (CCRF-CEM [10])	growth at 0.01 µM (NCI-H322M)	other results
COc1ccc(-c2cn3ccnc3c(-c3ccc4ncn(C5CCCCC5)c4c3)n2)cc1	88%	93%	59%	> 100 µM	102%	10%	100%	-53%	23%	87%	8%	-5%	> 100 µM	0.383 µM	90%	-5%	60%	> 100 µM	22%	92%	CC50 (SNB-19 [11]): > 100 µM; Activity (Calf thymus DNA): 20.8%; growth at 0.1 µM (U-251): 104%; growth at 100 µM (SF-539 [12]): -19%; growth at 0.1 µM (M14): 95%; CC50 (HOP-62 [13]): > 100 µM; growth at 0.01 µM (SK-MEL-5 [14]): 98%; CC50 (SR [15]): > 100 µM; growth at 1 µM (786-0 [16]): 34%; GI50 (SK-MEL-5 [17]): 0.698 µM; growth at 0.01 µM (A498): 100%; growth at 0.01 µM (HCT-15): 94%; GI50 (CCRF-CEM [18]): 1.64 µM
c1ccc(Cn2cnc3ccc(-c4nc(-c5ccc6c(c5)ncn6C5CCCCC5)cn5ccnc45)cc32)cc1	92%	86%	72%	> 100 µM	98%	-29%	100%	-75%	54%	89%	5%	-24%	5.96 µM	1.89 µM	89%	-39%	-64%	> 100 µM	9%	97%	CC50 (SNB-19 [11]): > 100 µM; Activity (Calf thymus DNA): 15.3%; growth at 0.1 µM (U-251): 107%; growth at 100 µM (SF-539 [12]): -38%; growth at 0.1 µM (M14): 91%; CC50 (HOP-62 [13]): > 100 µM; growth at 0.01 µM (SK-MEL-5 [14]): 101%; CC50 (SR [15]): > 100 µM; growth at 1 µM (786-0 [16]): 46%; GI50 (SK-MEL-5 [17]): 1.5 µM; growth at 0.01 µM (A498): 95%; growth at 0.01 µM (HCT-15): 92%; GI50 (CCRF-CEM [18]): 2.18 µM
